From ChEMBL document CHEMBL4689842, “EUbOPEN Chemogenomics Library wave 1” (2021)

Assays:
U2OS = experiment: Multiplex assay against U2OS; type: toxicity, cell-based; details: human
How it was run: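 Live cells were stained at seeding with Hoechst33342, BioTracker Green Microtubule Cytoskeleton Dye, MitoTracker Red and Annexin V Alexa Fluor 680. Following compound addition, they were imaged on a CQ1 microscope at 37°C and 5% CO2 and gated by CellPathfinder machine learning into Hoechst high-intensity objects or normal cells, with normal cells split into healthy, pyknosed or fragmented nuclei and pyknosed cells into mitotic or apoptotic. Tubulin, mitochondrial-mass and membrane-permeability phenotypes are per cents of healthy-nucleus cells.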

HEK-293T = experiment: Incucyte cell viability with HEK293T; type: toxicity, cell-based; details: human, 10 µM, compound concentration 10 uM; note: filed as whole numbers so only -1 and 0 and 1 occur
[1] = 12 h, 1 µM, compound concentration 1 uM, replicate 1
[2] = 12 h, 1 µM, compound concentration 1 uM, replicate 2
[3] = 12 h, 10 µM, compound concentration 10 uM, replicate 1
[4] = 12 h, 10 µM, compound concentration 10 uM, replicate 2
[5] = 24 h, 1 µM, compound concentration 1 uM, replicate 1
[6] = 24 h, 1 µM, compound concentration 1 uM, replicate 2
[7] = 24 h, 10 µM, compound concentration 10 uM, replicate 1
[8] = 24 h, 10 µM, compound concentration 10 uM, replicate 2
[9] = 48 h, 1 µM, compound concentration 1 uM, replicate 1
[10] = 48 h, 1 µM, compound concentration 1 uM, replicate 2
[11] = 48 h, 10 µM, compound concentration 10 uM, replicate 1
[12] = 48 h, 10 µM, compound concentration 10 uM, replicate 2

CC(=O)c1cc(-c2cc(C(=O)NC3CC3)ccc2C)c2ncccn12
Population Apoptotic (%) (U2OS; [1]): 42%
Population Fragmented Nuclei (%) (U2OS; [1]): 6%
Population Healthy Nuclei (%) (U2OS; [1]): 84%
Population Hoechst High Intensity Objects (%) (U2OS; [1]): 5%
Population Membrane Permeable-Phenotype (%) (U2OS; [1]): 9%
Population Mitochondria Different-Phenotype (%) (U2OS; [1]): 8%
Population Mitotic Cells (%) (U2OS; [1]): 57%
Population Normal (%) (U2OS; [1]): 94%
Population Pyknosed Nuclei (%) (U2OS; [1]): 8%
Population Tubulin-Different-Phenotype (%) (U2OS; [1]): 14%
Total Cell Count (U2OS; [1]): 108
Population Apoptotic (%) (U2OS; [2]): 66%
Population Fragmented Nuclei (%) (U2OS; [2]): 8%
Population Healthy Nuclei (%) (U2OS; [2]): 85%
Population Hoechst High Intensity Objects (%) (U2OS; [2]): 7%
Population Membrane Permeable-Phenotype (%) (U2OS; [2]): 2%
Population Mitochondria Different-Phenotype (%) (U2OS; [2]): 7%
Population Mitotic Cells (%) (U2OS; [2]): 33%
Population Normal (%) (U2OS; [2]): 92%
Population Pyknosed Nuclei (%) (U2OS; [2]): 6%
Population Tubulin-Different-Phenotype (%) (U2OS; [2]): 19%
Total Cell Count (U2OS; [2]): 73
Population Apoptotic (%) (U2OS; [3]): 43%
Population Fragmented Nuclei (%) (U2OS; [3]): 7%
Population Healthy Nuclei (%) (U2OS; [3]): 79%
Population Hoechst High Intensity Objects (%) (U2OS; [3]): 6%
Population Membrane Permeable-Phenotype (%) (U2OS; [3]): 6%
Population Mitochondria Different-Phenotype (%) (U2OS; [3]): 9%
Population Mitotic Cells (%) (U2OS; [3]): 56%
Population Normal (%) (U2OS; [3]): 93%
Population Pyknosed Nuclei (%) (U2OS; [3]): 12%
Population Tubulin-Different-Phenotype (%) (U2OS; [3]): 16%
Total Cell Count (U2OS; [3]): 169
Population Apoptotic (%) (U2OS; [4]): 60%
Population Fragmented Nuclei (%) (U2OS; [4]): 11%
Population Healthy Nuclei (%) (U2OS; [4]): 84%
Population Hoechst High Intensity Objects (%) (U2OS; [4]): 4%
Population Membrane Permeable-Phenotype (%) (U2OS; [4]): 3%
Population Mitochondria Different-Phenotype (%) (U2OS; [4]): 8%
Population Mitotic Cells (%) (U2OS; [4]): 40%
Population Normal (%) (U2OS; [4]): 95%
Population Pyknosed Nuclei (%) (U2OS; [4]): 5%
Population Tubulin-Different-Phenotype (%) (U2OS; [4]): 17%
Total Cell Count (U2OS; [4]): 52
Population Apoptotic (%) (U2OS; [5]): 43%
Population Fragmented Nuclei (%) (U2OS; [5]): 4%
Population Healthy Nuclei (%) (U2OS; [5]): 89%
Population Hoechst High Intensity Objects (%) (U2OS; [5]): 4%
Population Membrane Permeable-Phenotype (%) (U2OS; [5]): 6%
Population Mitochondria Different-Phenotype (%) (U2OS; [5]): 5%
Population Mitotic Cells (%) (U2OS; [5]): 56%
Population Normal (%) (U2OS; [5]): 96%
Population Pyknosed Nuclei (%) (U2OS; [5]): 6%
Population Tubulin-Different-Phenotype (%) (U2OS; [5]): 17%
Total Cell Count (U2OS; [5]): 111
Population Apoptotic (%) (U2OS; [6]): 0%
Population Fragmented Nuclei (%) (U2OS; [6]): 3%
Population Healthy Nuclei (%) (U2OS; [6]): 91%
Population Membrane Permeable-Phenotype (%) (U2OS; [6]): 3%
Population Mitochondria Different-Phenotype (%) (U2OS; [6]): 9%
Population Mitotic Cells (%) (U2OS; [6]): 100%
Population Normal (%) (U2OS; [6]): 95%
Population Pyknosed Nuclei (%) (U2OS; [6]): 5%
Population Tubulin-Different-Phenotype (%) (U2OS; [6]): 12%
Total Cell Count (U2OS; [6]): 70
Population Apoptotic (%) (U2OS; [7]): 25%
Population Fragmented Nuclei (%) (U2OS; [7]): 15%
Population Healthy Nuclei (%) (U2OS; [7]): 66%
Population Hoechst High Intensity Objects (%) (U2OS; [7]): 2%
Population Membrane Permeable-Phenotype (%) (U2OS; [7]): 10%
Population Mitochondria Different-Phenotype (%) (U2OS; [7]): 5%
Population Mitotic Cells (%) (U2OS; [7]): 75%
Population Normal (%) (U2OS; [7]): 97%
Population Pyknosed Nuclei (%) (U2OS; [7]): 18%
Population Tubulin-Different-Phenotype (%) (U2OS; [7]): 17%
Total Cell Count (U2OS; [7]): 250
Population Apoptotic (%) (U2OS; [8]): 48%
Population Fragmented Nuclei (%) (U2OS; [8]): 11%
Population Healthy Nuclei (%) (U2OS; [8]): 63%
Population Membrane Permeable-Phenotype (%) (U2OS; [8]): 8%
Population Mitochondria Different-Phenotype (%) (U2OS; [8]): 12%
Population Mitotic Cells (%) (U2OS; [8]): 51%
Population Pyknosed Nuclei (%) (U2OS; [8]): 24%
Population Tubulin-Different-Phenotype (%) (U2OS; [8]): 18%
Total Cell Count (U2OS; [8]): 62
Population Apoptotic (%) (U2OS; [9]): 47%
Population Fragmented Nuclei (%) (U2OS; [9]): 3%
Population Healthy Nuclei (%) (U2OS; [9]): 91%
Population Hoechst High Intensity Objects (%) (U2OS; [9]): 2%
Population Membrane Permeable-Phenotype (%) (U2OS; [9]): 3%
Population Mitochondria Different-Phenotype (%) (U2OS; [9]): 9%
Population Mitotic Cells (%) (U2OS; [9]): 52%
Population Normal (%) (U2OS; [9]): 97%
Population Pyknosed Nuclei (%) (U2OS; [9]): 5%
Population Tubulin-Different-Phenotype (%) (U2OS; [9]): 21%
Total Cell Count (U2OS; [9]): 106
Population Apoptotic (%) (U2OS; [10]): 16%
Population Fragmented Nuclei (%) (U2OS; [10]): 2%
Population Hoechst High Intensity Objects (%) (U2OS; [10]): 3%
Population Membrane Permeable-Phenotype (%) (U2OS; [10]): 2%
Population Mitochondria Different-Phenotype (%) (U2OS; [10]): 20%
Population Mitotic Cells (%) (U2OS; [10]): 83%
Population Normal (%) (U2OS; [10]): 96%
Population Pyknosed Nuclei (%) (U2OS; [10]): 6%
Population Tubulin-Different-Phenotype (%) (U2OS; [10]): 23%
Total Cell Count (U2OS; [10]): 67
Population Apoptotic (%) (U2OS; [11]): 70%
Population Fragmented Nuclei (%) (U2OS; [11]): 16%
Population Healthy Nuclei (%) (U2OS; [11]): 60%
Population Hoechst High Intensity Objects (%) (U2OS; [11]): 7%
Population Membrane Permeable-Phenotype (%) (U2OS; [11]): 10%
Population Mitochondria Different-Phenotype (%) (U2OS; [11]): 6%
Population Mitotic Cells (%) (U2OS; [11]): 30%
Population Normal (%) (U2OS; [11]): 92%
Population Pyknosed Nuclei (%) (U2OS; [11]): 22%
Population Tubulin-Different-Phenotype (%) (U2OS; [11]): 16%
Total Cell Count (U2OS; [11]): 381
Population Apoptotic (%) (U2OS; [12]): 87%
Population Fragmented Nuclei (%) (U2OS; [12]): 14%
Population Healthy Nuclei (%) (U2OS; [12]): 73%
Population Hoechst High Intensity Objects (%) (U2OS; [12]): 4%
Population Membrane Permeable-Phenotype (%) (U2OS; [12]): 31%
Population Mitochondria Different-Phenotype (%) (U2OS; [12]): 29%
Population Mitotic Cells (%) (U2OS; [12]): 12%
Population Normal (%) (U2OS; [12]): 95%
Population Pyknosed Nuclei (%) (U2OS; [12]): 11%
Population Tubulin-Different-Phenotype (%) (U2OS; [12]): 35%
Total Cell Count (U2OS; [12]): 93
Growth Rate (HEK-293T; 0 h, replicate number 2, timepoint 0 hours): 1
Growth Rate (HEK-293T; 6 h, replicate number 1, timepoint 6 hours): 0
Growth Rate (HEK-293T; 12 h, replicate number 1, timepoint 12 hours): 0
Growth Rate (HEK-293T; 18 h, replicate number 1, timepoint 18 hours): 0
Growth Rate (HEK-293T; 24 h, replicate number 1, timepoint 24 hours): 0
